The text below walks through data of ChEMBL document CHEMBL2177043, “HIV-1 X4 activities of polycationic "viologen" based dendrimers by interaction with the chemokine receptor CXCR4: study of structure-activity relationship” (J Med Chem, 2012).

Data set [1] deals with T1, C-X-C chemokine receptor type 4 (Homo sapiens, UniProt P61073). The experiment in a line: Inhibition of CXCL-12'AF647 binding to CXCR4 in human SUPT1 cells incubated for 15 mins by FACS. It counts as cell-based. The essentials:
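SupT1 cells (high CXCR4) washed, then incubated 15 min at room temperature with compounds at varied concentrations in HBSS containing 20 mM HEPES and 0.2% BSA, pH 7.4. CXCL12-AF647 added at 25 ng/mL final for 30 min at room temperature. Cells washed, fixed in 1% paraformaldehyde, and read by flow cytometry on FL4.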
Background: In flow cytometry, cells or beads pass a laser one at a time.

A short description of data set [2]: Cytotoxicity against human MT4 cells by MTT assay. Type of data set: cell-based. For orientation: Tetrazolium dyes change colour on reduction, which living cells bring about.
The test system of data set [3] is Human immunodeficiency virus 1. The experiment in a line: Antiviral activity against X4 HIV1 NL4.3 infected in human PBMC assessed as inhibition of viral replication pre-incubated for 30 mins measured 5 days post infection by MTT assay. Type of data set: functional, organism-based. The settings on record: Human immunodeficiency virus 1, NL4.3. The essentials: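 Human PBMC infected with HIV-1 NL4.3. IC₅₀ is the concentration inhibiting viral replication by 50%, averaged over two independent experiments. Cytotoxicity (CC₅₀, 50% loss of PBMC viability) evaluated in the same assay.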

The test system of data set [4] is Human immunodeficiency virus 1. The experiment in a line: Antiviral activity against X4 HIV1 NL4.3 infected in human MT4 cells assessed as inhibition of viral replication pre-incubated for 30 mins […]. Type of data set: functional, organism-based. Conditions: Human immunodeficiency virus 1, NL4.3, MT4.
For data set [5], the target named is T1, C-X-C chemokine receptor type 4. The experiment in a line: Inhibition of anti-CXCR4 mAbs clone 12G5 binding to CXCR4 in human SUPT1 cells incubated for 30 mins by FACS.
Data set [6] concerns the target T2, C-C chemokine receptor type 5 (Homo sapiens, UniProt P51681). The experiment in a line: Agonist activity against CCR5 expressed in U87.CD4.CCR5 cells assessed as stimulation of calcium signaling incubated for 10 mins by FLIPR.
Data set [7] in a line: Cytotoxicity against human PBMC cells by MTT assay. It counts as cell-based.
For data set [8], the target named is T2, C-C chemokine receptor type 5. Kind of data set: Antagonist activity against CCR5 expressed in U87.CD4.CCR5 cells assessed as inhibition of CCL3L1-induced calcium signaling incubated for 10 mins by FLIPR.
Data set [9] concerns the target T1, C-X-C chemokine receptor type 4. Kind of data set: Agonist activity against CXCR4 expressed in U87.CD.CXCR4 cells assessed as stimulation of calcium signaling incubated for 10 mins by FLIPR. It counts as functional, cell-based. The procedure, abridged: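 U87.CD4 cells stably carrying CXCR4 or CCR5, trypsinized and seeded at 2 × 10⁴ cells/well on 0.2% gelatin the day before. Loaded with Fluo-3 AM (4 μM, 45 min, 37 °C), washed, then exposed to test agents alone at varied concentrations in assay buffer for 10 min at 37 °C. Cytosolic Ca²⁺ rise monitored over time by FLIPR to detect any agonist-triggered signal.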

In data set [10] the target is T2, C-C chemokine receptor type 5. Kind of data set: Antagonist activity against CCR5 expressed in U87.CD4.CCR5 cells assessed as inhibition of CCL3L1-induced calcium signaling incubated for 10 mins by FLIPR. It counts as functional, cell-based. The procedure, abridged:
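U87.CD4.CCR5 cells seeded at 2 × 10⁴/well on 0.2% gelatin the day before, loaded with 4 μM Fluo-3 AM for 45 min at 37 °C, washed, then preincubated with compounds at varied concentrations in assay buffer for 10 min at 37 °C. Stimulated with 10 ng/mL LD78β (CCL3L1); Ca²⁺ flux recorded by FLIPR.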

The target in data set [11] is T1, C-X-C chemokine receptor type 4. Kind of data set: Inhibition of anti-CXCR4 mAbs clone 173 binding to CXCR4 in human SUPT1 cells incubated for 30 mins by FACS.
The target is the same in data set [12]. The experiment in a line: Antagonist activity against CXCR4 expressed in U87.CD.CXCR4 cells assessed as inhibition of CXCL12-induced calcium signaling incubated for 10 mins by FLIPR. It counts as functional, cell-based. The essentials:
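U87.CD4.CXCR4 cells seeded at 2 × 10⁴/well on 0.2% gelatin the day before, loaded with 4 μM Fluo-3 AM for 45 min at 37 °C, washed, then preincubated with compounds at varied concentrations in assay buffer for 10 min at 37 °C. Challenged with 25 ng/mL CXCL12; Ca²⁺ flux followed over time by FLIPR.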

For data set [13] the target is unchanged. Kind of data set: Inhibition of anti-CXCR4 mAbs clone 1D9 binding to CXCR4 in human SUPT1 cells incubated for 30 mins by FACS.

Each structure is given as a SMILES string. Active and inactive are the calls of the source. No cut-off for these calls is given here. Bounds are passed on as bounds.

T1 sequence (P61073 whole entry): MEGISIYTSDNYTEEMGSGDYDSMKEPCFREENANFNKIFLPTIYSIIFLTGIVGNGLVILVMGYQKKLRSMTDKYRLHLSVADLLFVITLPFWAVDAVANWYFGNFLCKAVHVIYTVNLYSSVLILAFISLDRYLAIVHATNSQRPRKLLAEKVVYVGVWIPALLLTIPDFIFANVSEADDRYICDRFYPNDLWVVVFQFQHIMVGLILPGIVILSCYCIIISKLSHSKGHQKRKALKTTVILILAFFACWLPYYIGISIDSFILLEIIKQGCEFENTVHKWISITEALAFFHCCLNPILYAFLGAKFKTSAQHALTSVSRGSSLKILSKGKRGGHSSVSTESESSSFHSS
T2 sequence (P51681 whole entry, looked up): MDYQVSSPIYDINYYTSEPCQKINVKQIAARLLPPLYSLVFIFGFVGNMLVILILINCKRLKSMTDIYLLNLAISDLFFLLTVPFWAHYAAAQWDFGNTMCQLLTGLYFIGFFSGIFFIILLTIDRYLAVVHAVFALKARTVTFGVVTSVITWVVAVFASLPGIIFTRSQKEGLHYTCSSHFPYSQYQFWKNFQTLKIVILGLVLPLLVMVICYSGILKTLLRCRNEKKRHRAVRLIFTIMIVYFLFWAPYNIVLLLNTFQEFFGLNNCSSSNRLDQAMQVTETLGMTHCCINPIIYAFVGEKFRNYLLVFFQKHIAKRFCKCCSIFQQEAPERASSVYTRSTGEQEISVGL

Usually IC50 stands for the concentration at which inhibition is half-maximal. The term CC50 denotes the concentration giving 50% cytotoxicity. On to `CC[n+]1ccc(-c2cc[n+](Cc3cc(C[n+]4ccc(-c5cc[n+](CC)cc5)cc4)cc(C[n+]4ccc(-c5cc[n+](Cc6cc(C[n+]7ccc(-c8cc[n+](Cc9cc(C[n+]%10ccc(-c%11cc[n+](CC)cc%11)cc%10)cc(C[n+]%10ccc(-c%11cc[n+](CC)cc%11)cc%10)c9)cc8)cc7)cc(C[n+]7ccc(-c8cc[n+](Cc9cc(C[n+]%10ccc(-c%11cc[n+](Cc%12cc(C[n+]%13ccc(-c%14cc[n+](Cc%15cc(C[n+]%16ccc(-c%17cc[n+](CC)cc%17)cc%16)cc(C[n+]%16ccc(-c%17cc[n+](CC)cc%17)cc%16)c%15)cc%14)cc%13)cc(C[n+]%13ccc(-c%14cc[n+](Cc%15cc(C[n+]%16ccc(-c%17cc[n+](CC)cc%17)cc%16)cc(C[n+]%16ccc(-c%17cc[n+](CC)cc%17)cc%16)c%15)cc%14)cc%13)c%12)cc%11)cc%10)cc(C[n+]%10ccc(-c%11cc[n+](Cc%12cc(C[n+]%13ccc(-c%14cc[n+](Cc%15cc(C[n+]%16ccc(-c%17cc[n+](CC)cc%17)cc%16)cc(C[n+]%16ccc(-c%17cc[n+](CC)cc%17)cc%16)c%15)cc%14)cc%13)cc(C[n+]%13ccc(-c%14cc[n+](Cc%15cc(C[n+]%16ccc(-c%17cc[n+](CC)cc%17)cc%16)cc(C[n+]%16ccc(-c%17cc[n+](CC)cc%17)cc%16)c%15)cc%14)cc%13)c%12)cc%11)cc%10)c9)cc8)cc7)c6)cc5)cc4)c3)cc2)cc1.F[P-](F)(F)(F)(F)F.F[P-](F)(F)(F)(F)F.F[P-](F)(F)(F)(F)F.F[P-](F)(F)(F)(F)F.F[P-](F)(F)(F)(F)F.F[P-](F)(F)(F)(F)F.F[P-](F)(F)(F)(F)F.F[P-](F)(F)(F)(F)F.F[P-](F)(F)(F)(F)F.F[P-](F)(F)(F)(F)F.F[P-](F)(F)(F)(F)F.F[P-](F)(F)(F)(F)F.F[P-](F)(F)(F)(F)F.F[P-](F)(F)(F)(F)F.F[P-](F)(F)(F)(F)F.F[P-](F)(F)(F)(F)F.F[P-](F)(F)(F)(F)F.F[P-](F)(F)(F)(F)F.F[P-](F)(F)(F)(F)F.F[P-](F)(F)(F)(F)F.F[P-](F)(F)(F)(F)F.F[P-](F)(F)(F)(F)F.F[P-](F)(F)(F)(F)F.F[P-](F)(F)(F)(F)F.F[P-](F)(F)(F)(F)F.F[P-](F)(F)(F)(F)F.F[P-](F)(F)(F)(F)F.F[P-](F)(F)(F)(F)F.F[P-](F)(F)(F)(F)F.F[P-](F)(F)(F)(F)F.F[P-](F)(F)(F)(F)F.F[P-](F)(F)(F)(F)F.F[P-](F)(F)(F)(F)F.F[P-](F)(F)(F)(F)F.F[P-](F)(F)(F)(F)F.F[P-](F)(F)(F)(F)F.F[P-](F)(F)(F)(F)F.F[P-](F)(F)(F)(F)F.F[P-](F)(F)(F)(F)F.F[P-](F)(F)(F)(F)F.F[P-](F)(F)(F)(F)F.F[P-](F)(F)(F)(F)F`, for which the IC50 is 0.101 µM in [1]; 1.07 µg/mL in data set [3]; 1.4 µg/mL in data set [4]; 0.111 µM in data set [5]; 0.542 µM in [10]; 0.108 µM in data set [11]. In addition, the IC50 in [12] is 0.0891 µM; in [13] it was 0.18 µM. Besides, the values for the half-maximal cytotoxic concentration (CC50) in [2] and in data set [7] were 9 µg/mL and 20 µg/mL, respectively. Besides, the inhibition result in [5], in [8], in data set [11], in data set [12] and in data set [13] was “Dose-dependent effect” each time. Further, the outcome in [6] and in data set [9] was inactive.
Regarding `CC[n+]1ccc(-c2cc[n+](Cc3cc(C[n+]4ccc(-c5cc[n+](CC)cc5)cc4)cc(-[n+]4ccc(-c5cc[n+](-c6cc(C[n+]7ccc(-c8cc[n+](CC)cc8)cc7)cc(C[n+]7ccc(-c8cc[n+](CC)cc8)cc7)c6)cc5)cc4)c3)cc2)cc1.F[P-](F)(F)(F)(F)F.F[P-](F)(F)(F)(F)F.F[P-](F)(F)(F)(F)F.F[P-](F)(F)(F)(F)F.F[P-](F)(F)(F)(F)F.F[P-](F)(F)(F)(F)F.F[P-](F)(F)(F)(F)F.F[P-](F)(F)(F)(F)F.F[P-](F)(F)(F)(F)F.F[P-](F)(F)(F)(F)F`, the IC50 in data set [1] is 5.8 µM; in data set [3], 5.6 µg/mL; in data set [4], 1.1 µg/mL; in data set [5], 0.768 µM; in data set [10], greater than 39.2 µM; in data set [11], 0.544 µM. For the same compound, the IC50 in [12] was 24 µM; in data set [13] it was 3.36 µM. In addition, the CC50 in [2] and in data set [7] was greater than 100 µg/mL each time. For the same compound, the inhibition entry in data set [5], in data set [8], in [11], in data set [12] and in data set [13] was “Dose-dependent effect” each time. Also, the result in data set [6] and in [9] was inactive.
Turning to `Cc1cn(CCC[n+]2ccc(-c3cc[n+](Cc4cc(C[n+]5ccc(-c6cc[n+](CCCn7cc(C)c(=O)[nH]c7=O)cc6)cc5)cc(C[n+]5ccc(-c6cc[n+](Cc7cc(C[n+]8ccc(-c9cc[n+](Cc%10cc(C[n+]%11ccc(-c%12cc[n+](CCCn%13cc(C)c(=O)[nH]c%13=O)cc%12)cc%11)cc(C[n+]%11ccc(-c%12cc[n+](CCCn%13cc(C)c(=O)[nH]c%13=O)cc%12)cc%11)c%10)cc9)cc8)cc(-[n+]8ccc(-c9cc[n+](-c%10cc(C[n+]%11ccc(-c%12cc[n+](Cc%13cc(C[n+]%14ccc(-c%15cc[n+](CCCn%16cc(C)c(=O)[nH]c%16=O)cc%15)cc%14)cc(C[n+]%14ccc(-c%15cc[n+](CCCn%16cc(C)c(=O)[nH]c%16=O)cc%15)cc%14)c%13)cc%12)cc%11)cc(C[n+]%11ccc(-c%12cc[n+](Cc%13cc(C[n+]%14ccc(-c%15cc[n+](CCCn%16cc(C)c(=O)[nH]c%16=O)cc%15)cc%14)cc(C[n+]%14ccc(-c%15cc[n+](CCCn%16cc(C)c(=O)[nH]c%16=O)cc%15)cc%14)c%13)cc%12)cc%11)c%10)cc9)cc8)c7)cc6)cc5)c4)cc3)cc2)c(=O)[nH]c1=O.F[P-](F)(F)(F)(F)F.F[P-](F)(F)(F)(F)F.F[P-](F)(F)(F)(F)F.F[P-](F)(F)(F)(F)F.F[P-](F)(F)(F)(F)F.F[P-](F)(F)(F)(F)F.F[P-](F)(F)(F)(F)F.F[P-](F)(F)(F)(F)F.F[P-](F)(F)(F)(F)F.F[P-](F)(F)(F)(F)F.F[P-](F)(F)(F)(F)F.F[P-](F)(F)(F)(F)F.F[P-](F)(F)(F)(F)F.F[P-](F)(F)(F)(F)F.F[P-](F)(F)(F)(F)F.F[P-](F)(F)(F)(F)F.F[P-](F)(F)(F)(F)F.F[P-](F)(F)(F)(F)F.F[P-](F)(F)(F)(F)F.F[P-](F)(F)(F)(F)F.F[P-](F)(F)(F)(F)F.F[P-](F)(F)(F)(F)F.F[P-](F)(F)(F)(F)F.F[P-](F)(F)(F)(F)F.F[P-](F)(F)(F)(F)F.F[P-](F)(F)(F)(F)F`, the IC50 in data set [1] was 0.207 µM; in data set [3] it was 0.41 µg/mL; in data set [4], 1.5 µg/mL; in [5], 0.236 µM; in data set [10], 3.66 µM; in data set [11], 0.21 µM. In addition, the values for the half-inhibitory concentration (IC50) in data set [12] and in data set [13] were 0.273 µM and 0.326 µM, respectively. For the same compound, the CC50 in data set [2] was 19 µg/mL; in data set [7], 20 µg/mL.
